Laboratory results reported in ChEMBL document CHEMBL1123648, “Synthesis, chemical reactivity, and antileukemic activity of 5-substituted 6,7-bis(hydroxymethyl)pyrrolo[1,2-c]thiazole biscarbamates and the corresponding sulfoxides and sulfones” (1987).

Columns and labels:
[1] = Antileukemic activity against Murine P388 lymphocytic leukemia, body weight difference of the test animals compared to control group C animals at a dose of 100 mg/kg; format: functional, Mus musculus; design: unit not given here
How it was run: (§1)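 CD2F1 mice implanted intraperitoneally with ascitic fluid carrying ca. 1×10^6 P388 cells, under the NCI protocol. Dosing was intraperitoneal, starting 24 h after inoculation, then every 24 h for five doses in total. The body weight difference of treated mice is taken against untreated controls. Toxicity day survivors are the mice alive at day five out of those tested.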

[2] = Antileukemic activity against Murine P388 lymphocytic leukemia, body weight difference of the test animals compared to control group C animals at a dose of 200 mg/kg; format: functional, Mus musculus; how it was run: as §1
[3] = Antileukemic activity against Murine P388 lymphocytic leukemia, body weight difference of the test animals compared to control group C animals at a dose of 25 mg/kg; format: functional, Mus musculus; how it was run: as §1
[4] = Antileukemic activity against Murine P388 lymphocytic leukemia, body weight difference of the test animals compared to control group C animals at a dose of 50 mg/kg; format: functional, Mus musculus; design: unit not given here; how it was run: as §1
[5] = Percent increase in life span of test animals compared to untreated tumor-bearing control group C animals at a dose of 100 mg/kg; format: functional; conditions: Mus musculus
[6] = Percent increase in life span of test animals compared to untreated tumor-bearing control group C animals at a dose of 200 mg/kg; format: functional; conditions: Mus musculus
P388 [7] = assay: Log cell population relative to cell population at the beginning of treatment compared to control group C at a dose of 100 mg/kg; format: functional, Mus musculus
[8] = Percent increase in life span of test animals compared to untreated tumor-bearing control group C animals at a dose of 25 mg/kg; format: functional; conditions: Mus musculus
[9] = Percent increase in life span of test animals compared to untreated tumor-bearing control group C animals at a dose of 50 mg/kg; format: functional; conditions: Mus musculus
[10] = Toxicity day survivors expressed as number of animals that survived to day five/ number of test animals under control group C at a dose of 100 mg/kg; 6 survived out of 6; format: functional, Mus musculus
[11] = Toxicity day survivors expressed as number of animals that survived to day five/ number of test animals under control group C at a dose of 200 mg/kg; 6 survived out of 6; format: functional, Mus musculus
[12] = Toxicity day survivors expressed as number of animals that survived to day five/ number of test animals under control group C at a dose of 25 mg/kg; 6 survived out of 6; format: functional, Mus musculus
[13] = Toxicity day survivors expressed as number of animals that survived to day five/ number of test animals under control group C at a dose of 50 mg/kg; 6 survived out of 6; format: functional, Mus musculus
P388 [14] = assay: Log cell population relative to cell population at the beginning of treatment compared to control group A at a dose of 50 mg/kg; format: functional, Mus musculus
P388 [15] = assay: Log cell population relative to cell population at the beginning of treatment compared to control group C at a dose of 200 mg/kg; format: functional, Mus musculus
P388 [16] = assay: Log cell population relative to cell population at the beginning of treatment compared to control group C at a dose of 25 mg/kg; format: functional, Mus musculus
[17] = Antileukemic activity against Murine P388 lymphocytic leukemia, body weight difference of the test animals compared to control group B animals at a dose of 100 mg/kg; format: functional, Mus musculus; design: unit not given here; how it was run: as §1
[18] = Antileukemic activity against Murine P388 lymphocytic leukemia, body weight difference of the test animals compared to control group B animals at a dose of 12.5 mg/kg; format: functional, Mus musculus; design: unit not given here; how it was run: as §1
[19] = Antileukemic activity against Murine P388 lymphocytic leukemia, body weight difference of the test animals compared to control group B animals at a dose of 25 mg/kg; format: functional, Mus musculus; design: unit not given here; how it was run: as §1
[20] = Antileukemic activity against Murine P388 lymphocytic leukemia, body weight difference of the test animals compared to control group B animals at a dose of 50 mg/kg; format: functional, Mus musculus; design: unit not given here; how it was run: as §1
[21] = Toxicity day survivors expressed as number of animals that survived to day five/ number of test animals under control group B at a dose of 100 mg/kg; 6 survived out of 6; format: functional, Mus musculus
[22] = Toxicity day survivors expressed as number of animals that survived to day five/ number of test animals under control group B at a dose of 12.5 mg/kg; 6 survived out of 6; format: functional, Mus musculus
[23] = Toxicity day survivors expressed as number of animals that survived to day five/ number of test animals under control group B at a dose of 25 mg/kg; 6 survived out of 6; format: functional, Mus musculus
[24] = Toxicity day survivors expressed as number of animals that survived to day five/ number of test animals under control group B at a dose of 50 mg/kg; 6 survived out of 6; format: functional, Mus musculus
[25] = Percent increase in life span of test animals compared to untreated tumor-bearing control group B animals at a dose of 100 mg/kg; format: functional; conditions: Mus musculus
[26] = Percent increase in life span of test animals compared to untreated tumor-bearing control group B animals at a dose of 12.5 mg/kg; format: functional; conditions: Mus musculus
[27] = Percent increase in life span of test animals compared to untreated tumor-bearing control group B animals at a dose of 25 mg/kg; format: functional; conditions: Mus musculus
[28] = Percent increase in life span of test animals compared to untreated tumor-bearing control group B animals at a dose of 50 mg/kg; format: functional; conditions: Mus musculus
P388 [29] = assay: Log cell population relative to cell population at the beginning of treatment compared to control group B at a dose of 12.5 mg/kg; format: functional, Mus musculus
P388 [30] = assay: Log cell population relative to cell population at the beginning of treatment compared to control group B at a dose of 25 mg/kg; format: functional, Mus musculus
P388 [31] = assay: Log cell population relative to cell population at the beginning of treatment compared to control group B at a dose of 50 mg/kg; format: functional, Mus musculus
P388 [32] = assay: Log cell population relative to cell population at the beginning of treatment compared to control group B at a dose of 100 mg/kg; format: functional, Mus musculus

CNC(=O)OCc1c(COC(=O)NC)c2n(c1C)C[S+]([O-])C2 (configuration not stated)
BWD [1]: 0.8 | BWD [2]: 0.4 | BWD [3]: 0 | BWD [4]: 1.1 | ILS at 100 mg/kg [5]: 22% | ILS at 200 mg/kg [6]: 15% | KE (P388 [7]): -0.05 | ILS at 25 mg/kg [8]: 13% | ILS at 50 mg/kg [9]: 13% | TDS [10]: 6 | TDS [11]: 6 | TDS [12]: 6 | TDS [13]: 6 | KE (P388 [14]): -0.09 | KE (P388 [15]): -0.08 | KE (P388 [16]): -0.09

Cc1c(COC(=O)NC(C)C)c(COC(=O)NC(C)C)c2n1CS(=O)(=O)C2
BWD [17]: -4 | BWD [18]: -1.1 | BWD [19]: -1.8 | BWD [20]: -1.8 | TDS [21]: 6 | TDS [22]: 6 | TDS [23]: 6 | TDS [24]: 6 | ILS at 100 mg/kg [25]: 118% | ILS at 12.5 mg/kg [26]: 42% | ILS at 25 mg/kg [27]: 59% | ILS at 50 mg/kg [28]: 84% | KE (P388 [29]): 0.85 | KE (P388 [30]): 2.39 | KE (P388 [31]): 4.71 | KE (P388 [32]): >6.77
